FLuc act counter – firefly luciferase counter-screen for stimulation assays. ATPlite luciferase biochemical, luminescence, 10 min; 0 = ATP-free wells, 1 = DMSO control. P08659. activation factor at 10 µM. 200,000 tested, under 10 active;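 active = luciferase activation factor, scaled between plate controls, of at least 2 with compound at 10 µM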
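Assay system: Luciferase/luciferin detection reagent, cell-free biochemical luciferase assay / Read-out: luciferase activation / Benchmarks: No-ATP low control, compound-free enzyme-plus-ATP high control / Medium: PBS buffer for ATP / Detection: luminescence measurement of luciferase light output / Schedule: 10 min at ambient temperature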
PPC-1+TRAIL kill – compounds killing PPC-1 cancer cells with TRAIL present (potentiator screen, no TRAIL-free arm); 220,000 compounds, 0.41% hits; AID 1443; cell killing (% activity), % at 4 µM or 5 µM; PPC-1 cells + TRAIL, ATPLite viability luminescence;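 active = cell killing above 50% in the first pass at 4 µM, then a duplicate retest at 5 µM averaging 50% or more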
FLuc inhib CS – counter-screen for luciferase assay inhibitors: firefly luciferase inhibition. P08659. ATPLite firefly luciferase biochemical luminescence, 10 min. inhibition, % at 10 µM. 200,000 compounds, 1.5% hits. AID 1006;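 active = inhibition above about 50% when tested at 10 µM, limit read from the data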
TRAIL sens C8 – caspase-8 TRAIL sensitization; NB7+C8 cells + TRAIL, ATPlite viability luminescence; inhibition (viability loss, TRAIL sensitization), % at 10 µM; 360,000 compounds, 1% hits;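 active = compounds causing at least 50% loss of cell viability in the single-dose screen, relative to plate controls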
PPC1 cytotox – PPC-1 cell cytotoxicity; shares compounds with PPC-1+TRAIL kill; PPC-1 viability, ATPlite luminescence, overnight; cytotoxicity, % at 5 µM; 1,200 compounds, 50% hits; AID 1447;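 active = reconfirmed compounds whose average cytotoxicity reaches 50% or more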
Numbers stand for hits. Compounds with a hit are over-represented: about 1.6% of the library has one in this group of screens.

How did CN1CCN(c2ccc([N+](=O)[O-])c3no[n+]([O-])c23)CC1 do in these assays?
PPC-1+TRAIL kill: 78; TRAIL sens C8: 95; PPC1 cytotox: 80

How did Cc1ccc2nc(N3CCN(C)CC3)[nH]c2c1 do in these assays?
FLuc act counter: inactive; PPC-1+TRAIL kill: inactive; FLuc inhib CS: inactive; TRAIL sens C8: inactive; PPC1 cytotox: inactive

What do the screens show for `Cc1nc2c(=O)n(C)c(=O)nc-2n(C)n1`?
FLuc act counter: inactive; PPC-1+TRAIL kill: 66; FLuc inhib CS: inactive; TRAIL sens C8: 96; PPC1 cytotox: 62

How did Cc1cc([N+](=O)[O-])c2ccccc2[n+]1[O-] do in these assays?
PPC-1+TRAIL kill: 94; TRAIL sens C8: inactive; PPC1 cytotox: 91

How did CCC(=NCc1ccc(F)cc1)c1c(O)n(C)c(=O)n(C)c1=O do in these assays?
FLuc act counter: inactive; PPC-1+TRAIL kill: inactive; FLuc inhib CS: inactive; TRAIL sens C8: inactive

What do the screens show for `CCOc1ccc(C2CC(c3c(O)n(C)c(=O)n(C)c3=O)=NN2)cc1` (stereo not given)?
PPC-1+TRAIL kill: 69; TRAIL sens C8: 74; PPC1 cytotox: 71

Results for CN1CCN(c2nc(N)cc(=O)[nH]2)CC1 ?
PPC-1+TRAIL kill: inactive; TRAIL sens C8: inactive

What do the screens show for `Cc1cccc(CN(C)C)c1OC(=O)N(C)C`?
FLuc act counter: inactive; PPC-1+TRAIL kill: inactive; FLuc inhib CS: inactive; TRAIL sens C8: inactive; PPC1 cytotox: inactive

Results for Cc1nn(CCC#N)c2c1P(=S)(N1CCCC1)OC(c1ccc(F)cc1)=N2 (stereo not given) ?
FLuc act counter: inactive; PPC-1+TRAIL kill: inactive; FLuc inhib CS: inactive; TRAIL sens C8: inactive

How did COC(=O)CC1=C(C(=O)OC)C2(C(=O)Nc3c(C)cccc32)C(C#N)=C(N)O1 (stereo not given) do in these assays?
FLuc act counter: inactive; PPC-1+TRAIL kill: inactive; FLuc inhib CS: inactive; TRAIL sens C8: inactive

What do the screens show for `CN(C)Cc1ccccc1OC(=O)N(C)C`?
FLuc act counter: inactive; PPC-1+TRAIL kill: inactive; FLuc inhib CS: inactive; TRAIL sens C8: inactive

Results for COc1ccc2c3c1O[C@H]1C(=O)CC[C@H]4[C@@H](C2)N(C)CC[C@]314 ?
TRAIL sens C8: inactive

What do the screens show for `C=C(C=O)C[C@@H]1C[C@H](O)C2OC3C[C@]4(C)OC5/C=C\CC6OC7C(CC=CCC6OC5CCCC4OC3CC2O1)OC1CC2OC3CC(=O)OC3C[C@@H](C)C[C@@]2(C)OC1C[C@@H]7C` (stereo not given in full)?
PPC-1+TRAIL kill: 78; PPC1 cytotox: 77

How did CN1C(=O)C(C2c3ccccc3C(=O)N2Cc2ccccc2)C(=O)N(C)C1=O (stereo not given) do in these assays?
FLuc act counter: inactive; PPC-1+TRAIL kill: inactive; FLuc inhib CS: inactive; TRAIL sens C8: inactive; PPC1 cytotox: inactive

How did CN1C(=O)C(C2c3ccccc3C(=O)N2Cc2ccc([N+](=O)[O-])cc2)C(=O)N(C)C1=O (stereo not given) do in these assays?
FLuc act counter: inactive; PPC-1+TRAIL kill: inactive; FLuc inhib CS: inactive; TRAIL sens C8: inactive

How did C#CC[N+]1(C)[C@@H]2CC[C@H]1CC(OC(=O)C(CO)c1ccccc1)C2 (stereo not given in full) do in these assays?
TRAIL sens C8: inactive

How did CC1([N+](=O)[O-])COP(=O)(Nc2cccc(Br)c2)OC1 (stereo not given) do in these assays?
TRAIL sens C8: inactive

Results for CNc1ccc2oc(C[C@H]3O[C@@]4(CC[C@H]3C)O[C@H]([C@H](C)C(=O)c3ccc[nH]3)[C@H](C)C[C@H]4C)nc2c1C(=O)O ?
PPC-1+TRAIL kill: inactive; TRAIL sens C8: 83; PPC1 cytotox: inactive

How did O=C1C(=O)c2ccccc2-c2ccccc21 do in these assays?
FLuc act counter: inactive; PPC-1+TRAIL kill: 68; FLuc inhib CS: inactive; TRAIL sens C8: 95; PPC1 cytotox: 63
